Assay results: ChEMBL document CHEMBL1135929, “Investigation of potential bioisosteric replacements for the carboxyl groups of peptidomimetic inhibitors of protein tyrosine phosphatase 1B: identification of a tetrazole-containing inhibitor with cellular activity” (J Med Chem, 2002)

Columns and labels:
[1] = biological target: T1, Tyrosine-protein phosphatase non-receptor type 1 (Homo sapiens) (UniProt P18031); assay: Percent inhibition against Protein-tyrosine phosphatase 1B at a 100 uM concentration
T1 sequence (whole entry): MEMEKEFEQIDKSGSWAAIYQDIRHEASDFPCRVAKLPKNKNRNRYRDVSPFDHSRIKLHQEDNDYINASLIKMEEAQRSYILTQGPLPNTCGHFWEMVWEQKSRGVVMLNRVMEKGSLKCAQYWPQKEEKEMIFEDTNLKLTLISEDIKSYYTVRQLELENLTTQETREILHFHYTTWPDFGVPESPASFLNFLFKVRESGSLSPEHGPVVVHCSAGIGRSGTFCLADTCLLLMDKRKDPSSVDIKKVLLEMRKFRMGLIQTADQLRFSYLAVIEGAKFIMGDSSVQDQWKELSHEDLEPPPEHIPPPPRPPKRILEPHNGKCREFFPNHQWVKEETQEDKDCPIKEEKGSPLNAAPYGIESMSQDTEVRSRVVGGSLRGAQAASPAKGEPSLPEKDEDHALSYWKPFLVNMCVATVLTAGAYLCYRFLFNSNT
Procedure, shortened: (§1)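 PTP1B inhibition was read as pNPP hydrolysis, with compound at a single fixed concentration and activity given as % inhibition. Some entries were measured on PTP1, the rat homologue of PTP1B.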

[2] = organism: Rattus norvegicus; assay: Effect of compound (100 µM) on insulin (10 nM)-stimulated 2-deoxyglucose (2-DOG) uptake into L6 myocytes
[3] = biological target: T2, Tyrosine-protein phosphatase non-receptor type 1 (Homo sapiens, UniProt P18031); assay: Inhibitory constant against Protein-tyrosine phosphatase 1B
T2 sequence (P18031 whole entry): T1 sequence (whole entry)
Procedure, shortened: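 Competitive inhibition of PTP1B was measured with pNPP as substrate. V vs S data were collected at various inhibitor concentrations, and Ki was computed by the Cornish-Bowden direct linear method.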

[4] = biological target: T3, Tyrosine-protein phosphatase non-receptor type 11 (Homo sapiens) (UniProt Q06124); assay: Percent inhibition against Tyrosine phosphatase SHP2 at 100 uM
T3 sequence (whole entry): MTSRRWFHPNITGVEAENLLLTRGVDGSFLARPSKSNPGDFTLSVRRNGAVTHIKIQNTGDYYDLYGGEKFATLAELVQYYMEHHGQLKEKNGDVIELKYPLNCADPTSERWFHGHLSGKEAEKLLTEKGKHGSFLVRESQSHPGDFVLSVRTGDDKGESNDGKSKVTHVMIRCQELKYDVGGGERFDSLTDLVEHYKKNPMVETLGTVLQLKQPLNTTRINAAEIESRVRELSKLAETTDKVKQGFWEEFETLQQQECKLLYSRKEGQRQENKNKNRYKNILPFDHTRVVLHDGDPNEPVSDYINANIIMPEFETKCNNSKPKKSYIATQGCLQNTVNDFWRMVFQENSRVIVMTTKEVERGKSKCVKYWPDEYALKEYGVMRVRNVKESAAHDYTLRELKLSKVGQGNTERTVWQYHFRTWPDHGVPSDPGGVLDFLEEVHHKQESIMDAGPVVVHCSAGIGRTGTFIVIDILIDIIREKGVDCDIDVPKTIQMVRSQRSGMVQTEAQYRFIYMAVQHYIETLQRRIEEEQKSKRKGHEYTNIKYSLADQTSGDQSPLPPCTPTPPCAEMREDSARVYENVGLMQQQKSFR
Procedure, shortened: (§2)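 For specificity screening, recombinant purified LAR and SHP-2 were each tested with compound at 100 µM, reported as % inhibition.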

[5] = biological target: T1, Tyrosine-protein phosphatase non-receptor type 1 (Homo sapiens); assay: Percent inhibition against Protein-tyrosine phosphatase 1B at a 10 uM concentration
[6] = organism: Rattus norvegicus; assay: Effect on basal uptake without insulin into intact cells (L6 myocytes), to that of control cells; assay type: functional, cell-based
[7] = biological target: T1, Tyrosine-protein phosphatase non-receptor type 1 (Homo sapiens); assay: Percent inhibition against Protein-tyrosine phosphatase 1B at a 1 uM concentration
[8] = biological target: Receptor-type tyrosine-protein phosphatase F (Homo sapiens) (UniProt P10586); assay: Percent inhibition against Protein-tyrosine phosphatase Lar at 100 uM; procedure, shortened: as §2
Sequence of Receptor-type tyrosine-protein phosphatase F (Homo sapiens) (P10586 whole entry): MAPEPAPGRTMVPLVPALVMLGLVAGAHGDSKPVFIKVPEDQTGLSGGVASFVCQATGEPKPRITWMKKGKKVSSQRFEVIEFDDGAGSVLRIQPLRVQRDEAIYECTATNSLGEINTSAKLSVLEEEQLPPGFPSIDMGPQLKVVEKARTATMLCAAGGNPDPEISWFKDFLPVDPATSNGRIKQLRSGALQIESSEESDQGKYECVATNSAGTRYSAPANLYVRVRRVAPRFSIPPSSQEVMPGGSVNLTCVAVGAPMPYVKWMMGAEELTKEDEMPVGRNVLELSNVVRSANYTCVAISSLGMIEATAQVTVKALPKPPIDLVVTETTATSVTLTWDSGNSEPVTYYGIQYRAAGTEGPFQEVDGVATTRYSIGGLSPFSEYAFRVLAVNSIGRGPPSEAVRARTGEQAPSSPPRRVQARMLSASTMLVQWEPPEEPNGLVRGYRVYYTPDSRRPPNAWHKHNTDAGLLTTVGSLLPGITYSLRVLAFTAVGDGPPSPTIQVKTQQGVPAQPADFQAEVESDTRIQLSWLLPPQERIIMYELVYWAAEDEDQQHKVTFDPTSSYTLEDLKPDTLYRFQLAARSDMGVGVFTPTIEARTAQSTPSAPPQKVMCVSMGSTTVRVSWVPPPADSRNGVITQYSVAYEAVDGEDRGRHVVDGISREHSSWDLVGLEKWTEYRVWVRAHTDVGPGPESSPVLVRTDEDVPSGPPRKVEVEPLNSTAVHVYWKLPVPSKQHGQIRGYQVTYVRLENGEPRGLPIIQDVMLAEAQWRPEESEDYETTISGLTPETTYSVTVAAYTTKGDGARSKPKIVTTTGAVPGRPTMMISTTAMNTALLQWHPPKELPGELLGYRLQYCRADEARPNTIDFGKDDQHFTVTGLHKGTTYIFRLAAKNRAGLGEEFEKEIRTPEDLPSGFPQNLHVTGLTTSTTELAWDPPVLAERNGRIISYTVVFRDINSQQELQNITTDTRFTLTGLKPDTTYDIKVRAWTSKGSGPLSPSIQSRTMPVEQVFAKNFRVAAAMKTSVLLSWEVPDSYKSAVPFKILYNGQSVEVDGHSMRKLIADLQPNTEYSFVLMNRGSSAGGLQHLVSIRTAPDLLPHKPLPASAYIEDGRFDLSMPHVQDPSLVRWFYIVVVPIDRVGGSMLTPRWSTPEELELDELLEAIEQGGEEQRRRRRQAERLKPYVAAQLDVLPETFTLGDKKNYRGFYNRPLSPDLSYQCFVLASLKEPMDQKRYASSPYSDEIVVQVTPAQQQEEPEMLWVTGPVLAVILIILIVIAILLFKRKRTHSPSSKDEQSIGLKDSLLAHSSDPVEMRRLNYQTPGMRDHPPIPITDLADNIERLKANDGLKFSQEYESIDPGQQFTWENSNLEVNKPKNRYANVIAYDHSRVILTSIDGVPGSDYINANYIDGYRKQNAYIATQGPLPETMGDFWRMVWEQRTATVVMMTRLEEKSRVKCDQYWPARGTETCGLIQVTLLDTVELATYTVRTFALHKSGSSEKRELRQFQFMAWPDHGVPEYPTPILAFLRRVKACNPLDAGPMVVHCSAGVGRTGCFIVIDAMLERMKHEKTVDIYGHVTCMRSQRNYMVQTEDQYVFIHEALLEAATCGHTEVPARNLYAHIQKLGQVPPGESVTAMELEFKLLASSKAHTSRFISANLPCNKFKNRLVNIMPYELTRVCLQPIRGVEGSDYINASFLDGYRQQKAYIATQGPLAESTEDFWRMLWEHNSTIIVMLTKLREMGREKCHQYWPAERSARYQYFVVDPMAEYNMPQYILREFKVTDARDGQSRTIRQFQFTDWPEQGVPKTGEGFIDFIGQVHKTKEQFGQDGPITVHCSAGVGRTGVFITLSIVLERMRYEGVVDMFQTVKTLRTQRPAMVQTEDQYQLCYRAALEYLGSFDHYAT

[9] = biological target: Receptor-type tyrosine-protein phosphatase F (Homo sapiens) (UniProt P10586); assay: Percent inhibition of compound against Protein-tyrosine phosphatase Lar at 100 uM; procedure, shortened: as §2
[10] = biological target: T4, Tyrosine-protein phosphatase non-receptor type 1 (Rattus norvegicus) (UniProt P20417); assay: Percent inhibition of compound against Protein-tyrosine phosphatase 1B at a 100 uM concentration; procedure, shortened: as §1
T4 sequence (whole entry): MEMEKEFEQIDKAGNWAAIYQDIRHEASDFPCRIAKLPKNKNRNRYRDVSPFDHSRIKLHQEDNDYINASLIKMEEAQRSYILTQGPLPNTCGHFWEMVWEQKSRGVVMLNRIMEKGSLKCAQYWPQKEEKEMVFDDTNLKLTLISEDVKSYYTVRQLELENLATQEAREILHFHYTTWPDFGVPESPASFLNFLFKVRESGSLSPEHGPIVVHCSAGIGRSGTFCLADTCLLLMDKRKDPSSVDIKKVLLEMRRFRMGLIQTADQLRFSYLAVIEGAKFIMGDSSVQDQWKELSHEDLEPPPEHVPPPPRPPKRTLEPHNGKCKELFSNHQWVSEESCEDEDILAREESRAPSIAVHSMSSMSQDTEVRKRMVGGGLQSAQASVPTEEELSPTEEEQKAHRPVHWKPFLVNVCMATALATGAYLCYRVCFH

[11] = biological target: Tyrosine-protein phosphatase non-receptor type 11 (SHP-2) (Homo sapiens) (UniProt Q06124); assay: Percent inhibition of compound against Tyrosine phosphatase SHP2 at 100 uM
[12] = biological target: T2, Tyrosine-protein phosphatase non-receptor type 1; assay: Inhibition constant of compound against Protein-tyrosine phosphatase 1B

Row | inhibition [1] | Ki [3] | inhibition [4] | inhibition [5] | inhibition [7] | inhibition [8] | inhibition [9] | inhibition [10] | inhibition [11] | Ki [12] | SMILES | Uptake [2] | Uptake [6]
1 | 25% |  | 0% | 5% | 3% | 0% |  |  |  |  | CCCCCNC(=O)[C@H](Cc1ccc(OCC(=O)OC)c(C(=O)O)c1)NC(=O)[C@H](Cc1ccccc1)NC(=O)OC(C)(C)C |  | 
2 | 30% |  | 4% | 8% | 6% | 1% |  |  |  |  | CCCCCNC(=O)[C@H](Cc1ccc(OCC(=O)NO)c(C(=O)O)c1)NC(=O)[C@H](Cc1ccccc1)NC(=O)OC(C)(C)C |  | 
3 | 54% |  | 6% | 13% | 5% | 3% |  |  |  |  | CCCCCNC(=O)[C@H](Cc1ccc(OCC(=O)O)c(C(=O)NO)c1)NC(=O)[C@H](Cc1ccccc1)NC(=O)OC(C)(C)C |  | 
4 | 4% |  | 0% | 2% | 3% | 0% |  |  |  |  | CCCCCNC(=O)[C@H](Cc1ccc(OCC(=O)O)c(C(=O)OC)c1)NC(=O)[C@H](Cc1ccccc1)NC(=O)OC(C)(C)C |  | 
5 | 0% |  | 0% | 0% | 0% | 0% |  |  |  |  | CCCCCNC(=O)[C@H](Cc1ccc(OCC(N)=O)c(C(=O)O)c1)NC(=O)[C@H](Cc1ccccc1)NC(=O)OC(C)(C)C |  | 
6 | 97% | 2000 nM | 2% | 78% | 30% | 0% |  |  |  |  | CCCCCNC(=O)[C@H](Cc1ccc(OCC(=O)O)c(C(=O)O)c1)NC(=O)[C@H](Cc1ccccc1)NC(=O)OC(C)(C)C |  | 
7 | 17% |  | 5% | 3% | 1% | 0% |  |  |  |  | CCCCCNC(=O)[C@H](Cc1ccc(OCc2nn[nH]n2)c(C(=O)O)c1)NC(=O)[C@H](Cc1ccccc1)NC(=O)OC(C)(C)C |  | 
8 | 18% |  | 1% | 4% | 3% | 13% |  |  |  |  | CCCCCNC(=O)[C@H](Cc1ccc(OCC(=O)O)c(CCC(=O)O)c1)NC(=O)[C@H](Cc1ccccc1)NC(=O)OC(C)(C)C |  | 

More lines, now with the values behind:

Row | SMILES | inhibition [1] | Ki [3] | inhibition [4] | inhibition [5] | inhibition [7] | inhibition [8] | inhibition [9] | inhibition [10] | inhibition [11] | Ki [12] | Uptake [2] | Uptake [6]
9 | CCCCCNC(=O)[C@H](Cc1ccc(OCC(=O)O)c(-c2nn[nH]n2)c1)NC(=O)[C@H](Cc1ccccc1)NC(=O)OC(C)(C)C | 97% | 2000 nM | 1% | 77% | 27% | 0% |  |  |  |  | 147% | 99%
10 | CCCCCNC(=O)C(Cc1ccc2c(c1)OCCOC2=O)NC(=O)CCC(=O)O (stereo unspecified) | 1% |  | 0% |  |  | 0% |  |  |  |  |  | 
11 | CCCCCNC(=O)C(Cc1ccc(OCC(=O)O)c(C(C)=O)c1)NC(=O)CCC(=O)O (stereo unspecified) |  |  |  |  |  |  | -2% | 8% | 1% |  |  | 
12 | CCCCCNC(=O)C(Cc1ccc(OCCO)c(C(=O)O)c1)NC(=O)CCC(=O)O (stereo unspecified) | 4% |  | 0% |  |  | 0% |  |  |  |  |  | 
13 | CCCCCNC(=O)C(Cc1ccc(OCC(=O)O)c(C(=O)O)c1)NC(=O)CCC(=O)O (stereo unspecified) |  |  | 5% |  |  | 0% |  |  |  | 6500 nM |  | 
14 | CCCCCNC(=O)C(Cc1ccc(OCC(=O)O)c(C#N)c1)NC(=O)CCC(=O)O (stereo unspecified) | 4% |  | 0% |  |  | 0% |  |  |  |  |  | 
15 | CCCCCNC(=O)C(Cc1ccc(OCC#N)c(C(=O)O)c1)NC(=O)CCC(=O)O (stereo unspecified) | 3% |  | 0% |  |  | 0% |  |  |  |  |  | 
16 | CCCCCNC(=O)[C@H](Cc1ccc(OCC(=O)O)c(-c2cc(O)no2)c1)NC(=O)[C@H](Cc1ccccc1)NC(=O)OC(C)(C)C | 9% |  |  | 1% | 1% | 0% |  |  |  |  |  | 
17 | CCCCCNC(=O)[C@H](Cc1ccc(OCC(=O)O)c(C#CC(=O)O)c1)NC(=O)[C@H](Cc1ccccc1)NC(=O)OC(C)(C)C | 16% |  | 1% | 3% | 1% | 1% |  |  |  |  |  | 
